Data published in ChEMBL document CHEMBL1157665, “Novel 4-thiazolidinone derivatives as potential antifungal and antibacterial drugs” (2010).
Converted amounts (≈) assume the structure as drawn.

What was measured:
Aspergillus versicolor [1] = test: Antifungal activity against Aspergillus versicolor ATCC 11730 after 72 hrs by serial sub-cultivation method; format: functional; details: ATCC 11730, 72 h
Procedure, shortened: (§1)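 MFC was found by serial sub-cultivation of 2 µl into plates holding 100 µl broth per well, then incubation 72 h at 28 °C. MFC is the lowest concentration with no visible growth, taken as 99.5% killing of the original inoculum. Spore inocula came from malt agar cultures washed with 0.85% saline and 0.1% Tween 80.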

Micrococcus flavus [2] = test: Antibacterial activity against Micrococcus flavus ATCC 10240 after 72 hrs by serial sub-cultivation method; format: functional; details: ATCC 10240, 72 h
Procedure, shortened: (§2)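 MBC was found by serial sub-cultivation of 2 µl from the MIC wells into plates holding 100 µl broth per well, then incubation for 72 h. MBC is the lowest concentration with no visible growth, i.e. 99.5% killing of the original inoculum. Bacterial inoculum was 1.0 × 10^4 cfu per well in LB broth. Duplicate, repeated three times.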

Aspergillus versicolor [3] = test: Antifungal activity against Aspergillus versicolor ATCC 11730 after 72 hrs by serial dilution method; format: functional; details: ATCC 11730, 72 h
Procedure, shortened: (§3)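 Fungi were kept on malt agar at 4 °C and sub-cultured monthly. Spores were washed off the agar with sterile 0.85% saline containing 0.1% Tween 80 (v/v). Modified microdilution in 96-well plates. MIC is the lowest concentration with no visible growth under the binocular microscope. Inoculum checked on malt agar for contamination and validity.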

Bacillus cereus [4] = test: Antibacterial activity against Bacillus cereus clinical isolate after 72 hrs by serial sub-cultivation method; format: functional; procedure, shortened: as §2
Staphylococcus aureus [5] = test: Antibacterial activity against Staphylococcus aureus ATCC 6538 after 72 hrs by serial sub-cultivation method; format: functional; details: ATCC 6538, 72 h; procedure, shortened: as §2
Penicillium ochrochloron [6] = test: Antifungal activity against Penicillium ochrochloron ATCC 9112 after 72 hrs by serial dilution method; format: functional; details: ATCC 9112, 72 h; procedure, shortened: as §3
Bacillus cereus [7] = test: Antibacterial activity against Bacillus cereus clinical isolate after 24 hrs; format: functional
Procedure, shortened: (§4)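 Broth microdilution MIC in 96-well plates. Compounds in LB broth with bacterial inoculum of 1.0 × 10^4 cfu per well, from suspensions adjusted with sterile saline to 1.0 × 10⁵ CFU/ml. Incubated 24 h at […] as printed. MIC taken as the lowest concentration with no visible growth under the binocular microscope. OD at 655 nm also read against blank. Streptomycin and ampicillin as positive controls. Duplicate, repeated three times.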

Fulvia fulva [8] = test: Antifungal activity against Fulvia fulva TK 5318 after 72 hrs by serial dilution method; format: functional; details: TK 5318, 72 h; procedure, shortened: as §3
Aspergillus niger [9] = test: Antifungal activity against Aspergillus niger ATCC 6275 after 72 hrs by serial sub-cultivation method; format: functional; details: ATCC 6275, 72 h; procedure, shortened: as §1
Talaromyces funiculosus [10] = test: Antifungal activity against Penicillium funiculosum ATCC 36839 after 72 hrs by serial dilution method; format: functional; details: ATCC 36839, 72 h; procedure, shortened: as §3
Proteus mirabilis [11] = test: Antibacterial activity against Proteus mirabilis after 72 hrs by serial sub-cultivation method; format: functional; procedure, shortened: as §2
Listeria monocytogenes [12] = test: Antibacterial activity against Listeria monocytogenes NCTC 7973 after 72 hrs by serial sub-cultivation method; format: functional; details: NCTC 7973, 72 h; procedure, shortened: as §2
Fulvia fulva [13] = test: Antifungal activity against Fulvia fulva TK 5318 after 72 hrs by serial sub-cultivation method; format: functional; details: TK 5318, 72 h; procedure, shortened: as §1
Aspergillus flavus [14] = test: Antifungal activity against Aspergillus flavus ATCC 9643 after 72 hrs by serial sub-cultivation method; format: functional; details: ATCC 9643, 72 h; procedure, shortened: as §1
Talaromyces funiculosus [15] = test: Antifungal activity against Penicillium funiculosum ATCC 36839 after 72 hrs by serial sub-cultivation method; format: functional; details: ATCC 36839, 72 h; procedure, shortened: as §1
Trichoderma viride [16] = test: Antifungal activity against Trichoderma viride IAM 5061 after 72 hrs by serial dilution method; format: functional; details: IAM 5061, 72 h; procedure, shortened: as §3
Aspergillus fumigatus [17] = test: Antifungal activity against Aspergillus fumigatus plant isolate after 72 hrs by serial dilution method
Salmonella typhimurium [18] = test: Antibacterial activity against Salmonella Typhimurium ATCC 13311 after 72 hrs by serial sub-cultivation method; format: functional, Salmonella enterica subsp. enterica serovar Typhimurium; details: Salmonella enterica, ATCC 13311, 72 h; procedure, shortened: as §2
Escherichia coli [19] = test: Antibacterial activity against Escherichia coli ATCC 35210 after 72 hrs by serial sub-cultivation method; format: functional; details: ATCC 35210, 72 h; procedure, shortened: as §2
Salmonella typhimurium [20] = test: Antibacterial activity against Salmonella Typhimurium ATCC 13311 after 24 hrs; format: functional, Salmonella enterica subsp. enterica serovar Typhimurium; details: Salmonella enterica, ATCC 13311, 24 h; procedure, shortened: as §4
Aspergillus fumigatus [21] = test: Antifungal activity against Aspergillus fumigatus plant isolate after 72 hrs by serial sub-cultivation method
Aspergillus flavus [22] = test: Antifungal activity against Aspergillus flavus ATCC 9643 after 72 hrs by serial dilution method; format: functional; details: ATCC 9643, 72 h; procedure, shortened: as §3
Escherichia coli [23] = test: Antibacterial activity against Escherichia coli ATCC 35210 after 24 hrs; format: functional; details: ATCC 35210, 24 h; procedure, shortened: as §4
Trichoderma viride [24] = test: Antifungal activity against Trichoderma viride IAM 5061 after 72 hrs by serial sub-cultivation method; format: functional; details: IAM 5061, 72 h; procedure, shortened: as §1
Pseudomonas aeruginosa [25] = test: Antibacterial activity against Pseudomonas aeruginosa ATCC 27853 after 72 hrs by serial sub-cultivation method; format: functional; details: ATCC 27853, 72 h; procedure, shortened: as §2
Micrococcus flavus [26] = test: Antibacterial activity against Micrococcus flavus ATCC 10240 after 24 hrs; format: functional; details: ATCC 10240, 24 h; procedure, shortened: as §4
Staphylococcus aureus [27] = test: Antibacterial activity against Staphylococcus aureus ATCC 6538 after 24 hrs; format: functional; details: ATCC 6538, 24 h; procedure, shortened: as §4
Proteus mirabilis [28] = test: Antibacterial activity against Proteus mirabilis after 24 hrs; format: functional; procedure, shortened: as §4
Penicillium ochrochloron [29] = test: Antifungal activity against Penicillium ochrochloron ATCC 9112 after 72 hrs by serial sub-cultivation method; format: functional; details: ATCC 9112, 72 h; procedure, shortened: as §1
Pseudomonas aeruginosa [30] = test: Antibacterial activity against Pseudomonas aeruginosa ATCC 27853 after 24 hrs; format: functional; details: ATCC 27853, 24 h; procedure, shortened: as §4
Listeria monocytogenes [31] = test: Antibacterial activity against Listeria monocytogenes NCTC 7973 after 24 hrs; format: functional; details: NCTC 7973, 24 h; procedure, shortened: as §4
Aspergillus niger [32] = test: Antifungal activity against Aspergillus niger ATCC 6275 after 72 hrs by serial dilution method; format: functional; details: ATCC 6275, 72 h; procedure, shortened: as §3

SMILES	MFC (Aspergillus versicolor [1]) [µM]	MBC (Micrococcus flavus [2]) [µM]	MIC (Aspergillus versicolor [3]) [µM]	MBC (Bacillus cereus [4]) [µM]	MBC (Staphylococcus aureus [5]) [µM]	MIC (Penicillium ochrochloron [6]) [µM]	MIC (Bacillus cereus [7]) [µM]	MIC (Fulvia fulva [8]) [µM]	MBC (Proteus mirabilis [11]) [µM]	MBC (Listeria monocytogenes [12]) [µM]	MBC (Salmonella typhimurium [18]) [µM]	MBC (Escherichia coli [19]) [µM]	MIC (Salmonella typhimurium [20]) [µM]	MIC (Escherichia coli [23]) [µM]	MBC (Pseudomonas aeruginosa [25]) [µM]	MIC (Micrococcus flavus [26]) [µM]	MIC (Staphylococcus aureus [27]) [µM]	MIC (Proteus mirabilis [28]) [µM]	MIC (Pseudomonas aeruginosa [30]) [µM]	MIC (Listeria monocytogenes [31]) [µM]	further results
O=C1N/C(=N/c2nc(C34CC5CC(CC(C5)C3)C4)cs2)S/C1=C\c1ccccc1Cl	21.9 (≈ 9.99 µg/mL)	23.8 (≈ 10.9 µg/mL)	16.4 (≈ 7.48 µg/mL)	43.8 (≈ 20 µg/mL)	43.8 (≈ 20 µg/mL)	11 (≈ 5.02 µg/mL)	21.9 (≈ 9.99 µg/mL)	11 (≈ 5.02 µg/mL)	63.7 (≈ 29 µg/mL)	43.8 (≈ 20 µg/mL)	43.8 (≈ 20 µg/mL)	43.8 (≈ 20 µg/mL)	21.9 (≈ 9.99 µg/mL)	21.9 (≈ 9.99 µg/mL)	43.8 (≈ 20 µg/mL)	16.4 (≈ 7.48 µg/mL)	21.9 (≈ 9.99 µg/mL)	43.8 (≈ 20 µg/mL)	21.9 (≈ 9.99 µg/mL)	21.9 (≈ 9.99 µg/mL)	MFC (Aspergillus niger [9]): 21.9 µM (≈ 9.99 µg/mL); MIC (Talaromyces funiculosus [10]): 21.9 µM (≈ 9.99 µg/mL); MFC (Fulvia fulva [13]): 16.4 µM (≈ 7.48 µg/mL); MFC (Aspergillus flavus [14]): 21.9 µM (≈ 9.99 µg/mL); MFC (Talaromyces funiculosus [15]): 32.3 µM (≈ 14.7 µg/mL); MIC (Trichoderma viride [16]): 11 µM (≈ 5.02 µg/mL); MIC (Aspergillus fumigatus [17]): 16.4 µM (≈ 7.48 µg/mL); MFC (Aspergillus fumigatus [21]): 21.9 µM (≈ 9.99 µg/mL); MIC (Aspergillus flavus [22]): 11 µM (≈ 5.02 µg/mL); MFC (Trichoderma viride [24]): 21.9 µM (≈ 9.99 µg/mL); MFC (Penicillium ochrochloron [29]): 21.9 µM (≈ 9.99 µg/mL); MIC (Aspergillus niger [32]): 11 µM (≈ 5.02 µg/mL)
CC1(C)S[C@@H]2[C@H](NC(=O)[C@H](N)c3ccccc3)C(=O)N2[C@H]1C(=O)O [AMPICILLIN]		372 (≈ 130 µg/mL)		372 (≈ 130 µg/mL)	372 (≈ 130 µg/mL)		248 (≈ 86.7 µg/mL)		492 (≈ 172 µg/mL)	744 (≈ 260 µg/mL)	492 (≈ 172 µg/mL)	492 (≈ 172 µg/mL)	248 (≈ 86.7 µg/mL)	372 (≈ 130 µg/mL)	1240 (≈ 433 µg/mL)	248 (≈ 86.7 µg/mL)	248 (≈ 86.7 µg/mL)	372 (≈ 130 µg/mL)	744 (≈ 260 µg/mL)	372 (≈ 130 µg/mL)	
COc1ccc(/C=C2\S/C(=N\c3nc(C45CC6CC(CC(C6)C4)C5)cs3)NC2=O)cc1	23.1 (≈ 10.4 µg/mL)	46.2 (≈ 20.9 µg/mL)	17.3 (≈ 7.81 µg/mL)	23.1 (≈ 10.4 µg/mL)	46.2 (≈ 20.9 µg/mL)	11.6 (≈ 5.24 µg/mL)	23.1 (≈ 10.4 µg/mL)	5.8 (≈ 2.62 µg/mL)	69.3 (≈ 31.3 µg/mL)	46.2 (≈ 20.9 µg/mL)	23.1 (≈ 10.4 µg/mL)	23.1 (≈ 10.4 µg/mL)	11.6 (≈ 5.24 µg/mL)	11.6 (≈ 5.24 µg/mL)	23.1 (≈ 10.4 µg/mL)	23.1 (≈ 10.4 µg/mL)	23.1 (≈ 10.4 µg/mL)	46.2 (≈ 20.9 µg/mL)	11.6 (≈ 5.24 µg/mL)	23.1 (≈ 10.4 µg/mL)	MFC (Aspergillus niger [9]): 23.1 µM (≈ 10.4 µg/mL); MIC (Talaromyces funiculosus [10]): 11.6 µM (≈ 5.24 µg/mL); MFC (Fulvia fulva [13]): 23.1 µM (≈ 10.4 µg/mL); MFC (Aspergillus flavus [14]): 23.1 µM (≈ 10.4 µg/mL); MFC (Talaromyces funiculosus [15]): 23.1 µM (≈ 10.4 µg/mL); MIC (Trichoderma viride [16]): 11.6 µM (≈ 5.24 µg/mL); MIC (Aspergillus fumigatus [17]): 17.3 µM (≈ 7.81 µg/mL); MFC (Aspergillus fumigatus [21]): 23.1 µM (≈ 10.4 µg/mL); MIC (Aspergillus flavus [22]): 17.3 µM (≈ 7.81 µg/mL); MFC (Trichoderma viride [24]): 23.1 µM (≈ 10.4 µg/mL); MFC (Penicillium ochrochloron [29]): 23.1 µM (≈ 10.4 µg/mL); MIC (Aspergillus niger [32]): 17.3 µM (≈ 7.81 µg/mL)
CN[C@@H]1[C@H](O[C@H]2[C@H](O[C@H]3[C@H](O)[C@@H](O)[C@H](N=C(N)N)[C@@H](O)[C@@H]3N=C(N)N)O[C@@H](C)[C@]2(O)C=O)O[C@@H](CO)[C@H](O)[C@H]1O [STREPTOMYCIN]		172 (≈ 100 µg/mL)		86 (≈ 50 µg/mL)	344 (≈ 200 µg/mL)		43 (≈ 25 µg/mL)		344 (≈ 200 µg/mL)	516 (≈ 300 µg/mL)	344 (≈ 200 µg/mL)	344 (≈ 200 µg/mL)	172 (≈ 100 µg/mL)	172 (≈ 100 µg/mL)	344 (≈ 200 µg/mL)	86 (≈ 50 µg/mL)	172 (≈ 100 µg/mL)	172 (≈ 100 µg/mL)	172 (≈ 100 µg/mL)	258 (≈ 150 µg/mL)	
